# In ChEMBL document CHEMBL4689842, “EUbOPEN Chemogenomics Library wave 1” (2021):
# Experiments:
# Assay type in all cases: toxicity, cell-based
# [1] = test system: U2OS; assay: Multiplex assay against U2OS; details: human
# In short: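 On a CQ1 microscope at 37°C and 5% CO2, live cells were imaged after compound addition. They had been stained at seeding with Hoechst33342, BioTracker Green Microtubule Cytoskeleton Dye, MitoTracker Red and Annexin V Alexa Fluor 680. CellPathfinder machine-learning gating assigned cells to Hoechst high-intensity objects or normal cells, normal cells to healthy, pyknosed or fragmented nuclei, and pyknosed cells to mitotic or apoptotic. Tubulin, mitochondrial-mass and membrane-permeability phenotypes are per cents of healthy-nucleus cells.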
# [2] = test system: HEK-293T; assay: Incucyte cell viability with HEK293T; details: human, 10 µM, compound concentration 10 uM; further: filed as whole numbers so only -1 and 0 and 1 occur
# [3] = test system: U2OS; assay: Incucyte cell viability with U2OS; details: human, 10 µM, compound concentration 10 uM; further: filed as whole numbers so only -1 and 0 and 1 occur
# [4] = 12 h, 1 µM, compound concentration 1 uM, replicate 1
# [5] = 12 h, 1 µM, compound concentration 1 uM, replicate 2
# [6] = 12 h, 10 µM, compound concentration 10 uM, replicate 1
# [7] = 12 h, 10 µM, compound concentration 10 uM, replicate 2
# [8] = 24 h, 1 µM, compound concentration 1 uM, replicate 1
# [9] = 24 h, 1 µM, compound concentration 1 uM, replicate 2
# [10] = 24 h, 10 µM, compound concentration 10 uM, replicate 1
# [11] = 24 h, 10 µM, compound concentration 10 uM, replicate 2
# [12] = 6 h, replicate number 1, timepoint 6 hours
# [13] = 12 h, replicate number 1, timepoint 12 hours
# [14] = 18 h, replicate number 1, timepoint 18 hours
# [15] = 24 h, replicate number 1, timepoint 24 hours
structure (smiles),measurement,setting,value
CC(C)(C)c1cnc(CSc2cnc(NC(=O)C3CCNCC3)s2)o1 [BMS-387032],Population Apoptotic (%),[1]; [4],26%
same,Population Fragmented Nuclei (%),[1]; [4],13%
same,Population Healthy Nuclei (%),[1]; [4],69%
same,Population Hoechst High Intensity Objects (%),[1]; [4],4%
same,Population Membrane Permeable-Phenotype (%),[1]; [4],15%
same,Population Mitochondria Different-Phenotype (%),[1]; [4],17%
same,Population Mitotic Cells (%),[1]; [4],73%
same,Population Normal (%),[1]; [4],95%
same,Population Pyknosed Nuclei (%),[1]; [4],16%
same,Population Tubulin-Different-Phenotype (%),[1]; [4],39%
same,Total Cell Count,[1]; [4],140
same,Population Apoptotic (%),[1]; [5],14%
same,Population Fragmented Nuclei (%),[1]; [5],11%
same,Population Healthy Nuclei (%),[1]; [5],80%
same,Population Hoechst High Intensity Objects (%),[1]; [5],15%
same,Population Membrane Permeable-Phenotype (%),[1]; [5],21%
same,Population Mitochondria Different-Phenotype (%),[1]; [5],31%
same,Population Mitotic Cells (%),[1]; [5],85%
same,Population Normal (%),[1]; [5],84%
same,Population Pyknosed Nuclei (%),[1]; [5],7%
same,Population Tubulin-Different-Phenotype (%),[1]; [5],37%
same,Total Cell Count,[1]; [5],143
same,Population Apoptotic (%),[1]; [6],40%
same,Population Fragmented Nuclei (%),[1]; [6],18%
same,Population Healthy Nuclei (%),[1]; [6],61%
same,Population Hoechst High Intensity Objects (%),[1]; [6],3%
same,Population Membrane Permeable-Phenotype (%),[1]; [6],22%
same,Population Mitochondria Different-Phenotype (%),[1]; [6],26%
same,Population Mitotic Cells (%),[1]; [6],60%
same,Population Normal (%),[1]; [6],96%
same,Population Pyknosed Nuclei (%),[1]; [6],19%
same,Population Tubulin-Different-Phenotype (%),[1]; [6],31%
same,Total Cell Count,[1]; [6],144
same,Population Apoptotic (%),[1]; [7],18%
same,Population Fragmented Nuclei (%),[1]; [7],19%
same,Population Healthy Nuclei (%),[1]; [7],63%
same,Population Hoechst High Intensity Objects (%),[1]; [7],13%
same,Population Membrane Permeable-Phenotype (%),[1]; [7],10%
same,Population Mitochondria Different-Phenotype (%),[1]; [7],47%
same,Population Mitotic Cells (%),[1]; [7],81%
same,Population Normal (%),[1]; [7],86%
same,Population Pyknosed Nuclei (%),[1]; [7],17%
same,Population Tubulin-Different-Phenotype (%),[1]; [7],25%
same,Total Cell Count,[1]; [7],109
same,Population Apoptotic (%),[1]; [8],82%
same,Population Fragmented Nuclei (%),[1]; [8],13%
same,Population Healthy Nuclei (%),[1]; [8],75%
same,Population Hoechst High Intensity Objects (%),[1]; [8],5%
same,Population Membrane Permeable-Phenotype (%),[1]; [8],23%
same,Population Mitochondria Different-Phenotype (%),[1]; [8],34%
same,Population Mitotic Cells (%),[1]; [8],17%
same,Population Normal (%),[1]; [8],94%
same,Population Pyknosed Nuclei (%),[1]; [8],10%
same,Population Tubulin-Different-Phenotype (%),[1]; [8],38%
same,Total Cell Count,[1]; [8],200
same,Population Apoptotic (%),[1]; [9],55%
same,Population Fragmented Nuclei (%),[1]; [9],11%
same,Population Healthy Nuclei (%),[1]; [9],80%
same,Population Hoechst High Intensity Objects (%),[1]; [9],8%
same,Population Membrane Permeable-Phenotype (%),[1]; [9],22%
same,Population Mitochondria Different-Phenotype (%),[1]; [9],36%
same,Population Mitotic Cells (%),[1]; [9],44%
same,Population Normal (%),[1]; [9],91%
same,Population Pyknosed Nuclei (%),[1]; [9],8%
same,Population Tubulin-Different-Phenotype (%),[1]; [9],36%
same,Total Cell Count,[1]; [9],166
same,Population Apoptotic (%),[1]; [10],64%
same,Population Fragmented Nuclei (%),[1]; [10],22%
same,Population Healthy Nuclei (%),[1]; [10],45%
same,Population Hoechst High Intensity Objects (%),[1]; [10],9%
same,Population Membrane Permeable-Phenotype (%),[1]; [10],29%
same,Population Mitochondria Different-Phenotype (%),[1]; [10],43%
same,Population Mitotic Cells (%),[1]; [10],35%
same,Population Normal (%),[1]; [10],90%
same,Population Pyknosed Nuclei (%),[1]; [10],32%
same,Population Tubulin-Different-Phenotype (%),[1]; [10],41%
same,Total Cell Count,[1]; [10],174
same,Population Apoptotic (%),[1]; [11],78%
same,Population Fragmented Nuclei (%),[1]; [11],12%
same,Population Healthy Nuclei (%),[1]; [11],52%
same,Population Hoechst High Intensity Objects (%),[1]; [11],17%
same,Population Membrane Permeable-Phenotype (%),[1]; [11],24%
same,Population Mitochondria Different-Phenotype (%),[1]; [11],41%
same,Population Mitotic Cells (%),[1]; [11],21%
same,Population Normal (%),[1]; [11],82%
same,Population Pyknosed Nuclei (%),[1]; [11],34%
same,Population Tubulin-Different-Phenotype (%),[1]; [11],27%
same,Total Cell Count,[1]; [11],118
same,Growth Rate,[2]; [12],0
same,Growth Rate,[2]; [13],0
same,Growth Rate,[2]; [14],0
same,Growth Rate,[2]; [15],0
same,Growth Rate,"[3]; 0 h, replicate number 1, timepoint 0 hours",0
same,Growth Rate,[3]; [12],1
same,Growth Rate,"[3]; 6 h, replicate number 2, timepoint 6 hours",0
same,Growth Rate,[3]; [13],0
same,Growth Rate,[3]; [14],0
same,Growth Rate,[3]; [15],0
